p97 ATPase inh = inhibitors of human p97 ATPase, primary screen, biochemical; actives 0.42% (n = 220,000); inhibition, % at 8 µM; Transitional endoplasmic reticulum ATPase (Homo sapiens), P55072; recombinant p97 ATPase, Kinase-Glo ATP luminescence, 3 h; in the data active = inhibition above about 15%
KCC2 mod = KCC2 cotransporter modulators, thallium flux, primary screen, cell-based, HEK293 KCC2, FluoZin-2 fluorescence, MLSMR. KCC2 cells, thallium flux FluoZin-2 fluorescence. B-score of Tl+ flux slope (higher = more flux/activation; lower = inhibition) at 10 µM. actives 2.2% (n = 190,000). AID 1456, 2008;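 active = thallium flux slope and its plate-corrected score both differing from the plate sample mean at a set confidence after two filtering rounds, in either direction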;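 note: slope of fluorescence scaled to starting intensity during 10 to 20 s after thallium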
DTT redox prof = compounds producing H2O2 with reducing agent – biochemical, NIH compound library profiling, artefact control for MLSCN library redox annotation, primary screen; DTT-dependent redox cycling H2O2, phenol red/HRP absorbance; 100% = 100 µM peroxide control, 0% = buffer; activation, % at 10 µM; actives 0.03% (n = 200,000); AID 878, 2007;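 active = activation of at least 50% relative to the plate's high and low controls in the primary single-dose screen; inactive = activation below 50%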;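 note: compound incubated with DTT at 0.8 mM final as the reducing agent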
PKD1 kinase inh = inhibitors of human PKD1 kinase, biochemical, fluorescence polarization; PKD1 kinase fluorescence polarization assay; inhibition, % (no concentration beside the values); actives 0.056% (n = 200,000); in the data active = inhibition above about 50%
Mdm2 ligase inh = MDM2-luciferase reporter signal enhancers, primary screen, MDM2 E3 ligase inhibitor project, cell-based, luminescence, 1536-well; E3 ubiquitin-protein ligase Mdm2 (Homo sapiens), Q00987; cell-based MDM2 ubiquitination luciferase reporter, 2 h; 0 = plate control, 100 = twice control, blank-subtracted; signal enhancement, % at 5 µM; actives 0.11% (n = 210,000); AID 1230, 2008;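 active = signal enhancement of 30% or more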;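 note: luminescence tracks abundance of the self-degrading MDM2-luciferase fusion protein; higher signal means inhibition of MDM2 E3 ligase activity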
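Assay system: stable mammalian line carrying autodegrading MDM2–luciferase fusion reporter; Input: 2000 cells in each well; Compound dosing: single-point 5 µM; Schedule: 2 h compound exposure at 37 °C; Signal: SteadyLite luciferase luminescence after 15 min room-temperature reagent incubation; Evaluation: % luminescence enhancement versus blank-corrected plate control mean; Benchmarks: plate controls and plate blanks.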
ROMK mod = ROMK potassium channel modulators, primary screen, cell-based, thallium flux, MLSMR library | Tet-inducible ROMK, thallium flux fluorescence; actives lie on both sides | B-score at 10 µM | actives 2% (n = 130,000) | AID 1918, 2009;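 active = signal ratio slope over the read window, or its plate-corrected B-score, at least 3 SD from the plate mean, either direction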;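 note: B-score of the F/F0 ratio slope over 7 to 12 s after thallium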
KCC2 sec1 = KCC2 modulators in sodium-free buffer, confirmation, cell-based, HEK293 KCC2, thallium flux, secondary assay; shares compounds with KCC2 mod; FluoZin2 fluorescence; active compounds read high; normalised thallium flux (F/F0 slope) at 10 µM; actives 15% (n = 3,700); AID 1713, 2009;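 active = thallium flux slope above the same plate's solvent-only control mean plus 3 SD; inconclusive = the two replicate wells disagree; inactive = no significant difference from solvent-only control wells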
KCC2 bumet counter = thallium flux persisting under bumetanide in KCC2 cells, confirmation, counter-screen for KCC2 modulator project, cell-based, HEK293 KCC2, FluoZin2, secondary assay 3. shares compounds with KCC2 mod. HEK293-KCC2 + bumetanide/ouabain; active compounds read high. normalized thallium flux at 10 µM. actives 49% (n = 3,700). AID 1714, 2009;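 active = thallium entry rate above the same plate's blocked-transporter control wells by more than 3 SD; inconclusive = the two repeat wells disagree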;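 note: raw slope of fluorescence over initial fluorescence between 10 and 20 s after thallium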
KCC2 sec2 = KCC2 modulators without ouabain present, confirmation, cell-based, HEK293 KCC2, thallium flux, FluoZin2, secondary assay 2; thallium flux FluoZin2 fluorescence; actives lie on both sides; F/F0 rise rate, 10–20 s post-thallium; normalized thallium flux at 10 µM; shares compounds with KCC2 mod; actives 23% (n = 3,700);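 active = thallium flux slope more than 3 SD above or below the plate's solvent-only control mean, mostly below; inconclusive = the two repeat wells disagreed; inactive = no significant shift from solvent-only controls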
HEK counter1 = thallium flux modulation in parental HEK cells, confirmation, counter-screen for KCC2 modulator project, cell-based, counterscreen 1; shares compounds with KCC2 mod; HEK293 parental cells, thallium flux FluoZin2, ouabain; baseline-ratio fluorescence slope, 10–20 s after thallium; thallium flux rate (normalised fluorescence) at 10 µM; actives 46% (n = 3,700); AID 1716, 2009;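 active = thallium flux rate significantly above the same plate's solvent-only control wells, beyond their mean plus 3 SD; inconclusive = the two replicate wells gave conflicting results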
KCC2 ouabain = KCC2 inhibitors and activators, ouabain retest, confirmation, HEK-KCC2 cells. shares compounds with KCC2 mod. HEK293-KCC2, thallium flux FluoZin2 fluorescence; bidirectional: low = inhibitor, high = activator. raw Tl+ flux slope (below DMSO = inhibition, above = activation) at 10 µM. actives 48% (n = 3,700). AID 1717, 2009;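 active = thallium flux slope beyond 3 SD from same-plate DMSO control mean in most replicates, usually higher, sometimes lower; inconclusive = repeat tests gave conflicting results; inactive = no significant difference from controls in most replicates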;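 note: slope of initial-normalized fluorescence between seconds 10 and 20 after thallium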
HEK293 Tl flux2 = native HEK Tl+ uptake effects, second counter-screen – HEK cells, counterscreen 2, counter-screen for KCC2 modulator project, confirmation; shares compounds with KCC2 mod; HEK293 parental, thallium flux FluoZin-2 fluorescence slope; thallium flux slope at 10 µM; AID 1718, 2009; actives 33% (n = 3,700);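 active = thallium flux slope above the same plate's solvent-control mean plus 3 SD in both duplicate wells; inconclusive = duplicate wells that disagreed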;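 note: run without ouabain in cells lacking the KCC2 cotransporter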
A number is an active result; – = inactive; ? = inconclusive; · = not tested or not shown. Shown are actives, neighbours in structure and some others; about 3.4% of the full set was active somewhere.

SMILES	p97 ATPase inh	KCC2 mod	DTT redox prof	PKD1 kinase inh	Mdm2 ligase inh	ROMK mod	KCC2 sec1	KCC2 bumet counter	KCC2 sec2	HEK counter1	KCC2 ouabain	HEK293 Tl flux2
CCCc1oc2c(c(=O)c1CC)C(=O)CC(C)(C)C2	–	·	–	–	–	–	–	–	–	?	–	–
CC1Cc2ccccc2N1C(=O)CCn1c(=O)sc2ccccc21 (centres undefined)	·	-1.7	·	·	–	·	0.0041	0.0033	0.021	?	0.013	?
CCOc1ccc(NC(C)C(=O)N/N=C/c2ccc([N+](=O)[O-])cc2)cc1 (centres undefined)	–	·	–	–	–	–	·	·	·	·	·	·
O=C(c1ccc(COc2ccccc2[N+](=O)[O-])o1)N1CCCCCC1	–	–	–	–	–	·	·	·	·	·	·	·
CCOc1ccc2nc(NC(=O)c3ccccn3)sc2c1	–	6.4	·	·	·	·	?	0.028	–	0.013	0.03	?
CCOC(=O)C1=NN(C(=O)c2cccc(Br)c2)C(O)(C(C)(C)C)C1 (centres undefined)	–	107	·	·	–	·	0.048	0.13	0.052	?	0.099	0.039
Oc1c(Cl)cc(Cl)c2cccnc12	–	88	–	–	–	–	0.019	0.12	0.047	0.098	0.096	0.032
CCOC(=O)c1ccc(NC(=O)CSc2nc(C)cc(=O)[nH]2)cc1	–	·	–	–	–	–	–	–	–	–	–	–
c1ccc(-c2nc(CSc3n[nH]c(-c4cccs4)n3)cs2)cc1	–	-3.8	–	–	–	·	–	–	0.024	–	–	–
Cc1nn(-c2ccccc2)c(Cl)c1/C=C1\SC(=S)NC1=O	–	35	–	–	–	–	0.037	0.16	–	0.063	0.067	0.027
OCCN1CCN(Cc2cc(Cl)c3cccnc3c2O)CC1	–	–	–	–	–	–	·	·	·	·	·	·
CC(C)(C)OC(=O)[C@H](Cc1ccccc1)NC(=O)c1nc[nH]c1C(=O)N[C@@H](Cc1ccccc1)C(=O)OC(C)(C)C	·	3.4	·	·	–	·	–	–	–	–	–	–
